Data on four compounds can be found in ChEMBL document CHEMBL1799919, “Design, synthesis, biological evaluation, and structure-activity relationships of substituted phenyl 4-(2-oxoimidazolidin-1-yl)benzenesulfonates as new tubulin inhibitors mimicking combretastatin A-4” (J Med Chem, 2011).

The source made the active and inactive calls. The calls are words filed in the database; no cut-off is given here.

For one data set, the system named is HT-29. The data set can be described thus: Antiproliferative activity against human HT-29 cells after 48 hrs by sulforhodamine B assay. It is filed as functional, cell-based. The following applies: HT-29, 48 h. In general terms: In SRB staining, fixed cells bind dye roughly in proportion to their protein.
The test system of data set [1] is M21. The data set is described as follows: Antiproliferative activity against human M21 cells after 48 hrs by sulforhodamine B assay. The following applies: M21, 48 h. It is filed as functional, cell-based.
A further data set relates to MCF7. The data set is described as follows: Antiproliferative activity against human MCF7 cells after 48 hrs by sulforhodamine B assay. It is filed as functional, cell-based. The following applies: MCF7, 48 h.
The subject of data set [2] is M21. The data set can be described thus: Cell cycle arrest in human M21 cells assessed as accumulation at G0/G1 phase at 5 times IC50 after 24 hrs using propidium iodide staining by flow cytometric analysis (reference value: 61%). It is filed as functional. (A flow cytometer gives signals particle by particle.)
The subject of data set [3] is M21. The data set can be described thus: Cell cycle arrest in human M21 cells assessed as accumulation at S phase at 5 times IC50 after 24 hrs using propidium iodide staining by flow cytometric analysis (reference value: 30%). The data set is classed as functional.
In data set [4] the test system is M21. The data set is described as follows: Cell cycle arrest in human M21 cells assessed as accumulation at G2/M phase at 5 times IC50 after 24 hrs using propidium iodide staining by flow cytometric analysis (reference value: 9%). The data set is classed as functional.
The test system of data set [5] is MDA-MB-231. The data set can be described thus: Displacement of N,N'-ethylenebis(iodoacetamide) from colchicine-binding site of beta-tubulin in human MDA-MB-231 cells at 1000 times IC50 preincubated for after 2 hrs before N,N'-ethylenebis(iodoacetamide) addition measured after 1.5 hrs by chemiluminescence assay. The data set is classed as cell-based. An outline of the steps:
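EBI (100 μM final) added for 1.5 h at 37 °C; controls received 0.5% DMSO. Lysates (20 μg protein) run on 10% SDS-PAGE and blotted with anti-β-tubulin (TUB 2.1). β-tubulin–EBI adduct band detected by ECL.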

Another data set relates to CHO. The data set is described as follows: Antiproliferative activity against CHO cells after 48 hrs by sulforhodamine B assay. The data set is classed as functional, cell-based. The note with it: Cricetulus griseus.
Another data set relates to K562. The data set can be described thus: Antiproliferative activity against human K562 cells after 48 hrs by sulforhodamine B assay. The data set is classed as functional, cell-based. The note with it: K562, 48 h.
The subject of another data set is L1210. The data set is described as follows: Antiproliferative activity against mouse L1210 cells after 48 hrs by sulforhodamine B assay. The data set is classed as functional, cell-based. The note with it: L1210, 48 h.
The nature of data set [6]: Antiproliferative activity against mouse P388D1 cells after 48 hrs by sulforhodamine B assay. It is filed as functional, cell-based. The following applies: P388D1, 48 h.
A short description of data set [7]: Antiproliferative activity against mouse B16F0 cells after 48 hrs by sulforhodamine B assay. It is filed as functional, cell-based. The note with it: B16F0, 48 h.
The next data set has as its system DU-145. The data set is described as follows: Antiproliferative activity against human DU145 cells after 48 hrs by sulforhodamine B assay. The data set is classed as functional, cell-based. The note with it: DU-145, 48 h.
The test system of data set [8] is HT-1080. The data set is described as follows: Antiproliferative activity against human HT1080 cells after 48 hrs by sulforhodamine B assay. The note with it: HT-1080, 48 h. It is filed as functional, cell-based.
Data set [9] relates to MDA-MB-231. The data set can be described thus: Antiproliferative activity against human MDA-MB-231 cells after 48 hrs by sulforhodamine B assay. The data set is classed as functional, cell-based. The note with it: MDA-MB-231, 48 h.
The subject of a further data set is SK-OV-3. The data set is described as follows: Antiproliferative activity against human SKOV3 cells after 48 hrs by sulforhodamine B assay. The data set is classed as functional, cell-based. The note with it: SK-OV-3, 48 h.
The next data set deals with CCRF-CEM. The data set is described as follows: Antiproliferative activity against human CEM cells after 48 hrs by sulforhodamine B assay. It is filed as functional, cell-based.
In data set [10] the test system is CHO-TAX 5-6. The data set is described as follows: Antiproliferative activity against paclitaxel-resistant CHO-TAX 5-6 cells after 48 hrs by sulforhodamine B assay. The data set is classed as functional, cell-based. The note with it: Cricetulus griseus, CHO-TAX 5-6, 48 h.
The test system of data set [11] is CHO-TAX 5-6. The data set is described as follows: Resistant ratio of IC50 for paclitaxel-resistant CHO-TAX 5-6 cells to IC50 for CHO cells. It is filed as functional, Cricetulus griseus. An outline of the steps: (§1)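 Ratio of the IC50 in the resistant line (CEM-VLB, CHO-TAX 5-6 or CHO-VV 3-2) to the IC50 in its parental line (CEM or CHO).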
A short description of data set [12]: Antiproliferative activity against multidrug-resistant human CEM/VLB cells after 48 hrs by sulforhodamine B assay. The data set is classed as functional.
In a further data set the test system is CEM-VLB. The data set is described as follows: Resistant ratio of IC50 for multidrug-resistant human CEM-VLB cells to IC50 for human CEM cells. It is filed as functional. An outline of the steps: as §1
The test system of data set [13] is M21. The data set is described as follows: Disruption of cytoskeleton microtubule structure of human M21 cells at 5 times IC50 after 16 hrs by indirect immunofluorescence assay. The data set is classed as functional, cell-based. In short, it runs like this:
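Fixed in 3.7% formaldehyde, permeabilized with saponin, and stained with anti-β-tubulin (TUB 2.1), Alexa-488 secondary and DAPI. Microtubule structure scored by fluorescence microscopy.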

Data set [14] can be described thus: Toxicity against fertilized chicken embryo assessed as mortality at 10 ug per egg, iv by CAM assay. The data set is classed as organism-based, Gallus gallus. The note with it: in vivo. In short, it runs like this:
(§2)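 Fertilized chicken eggs incubated 10 days with automatic turning, then static. HT-1080 cells (3.5 × 10^5 cells/egg) grafted onto exposed CAM. On day 11, drug in DMSO diluted into cremophor/ethanol/PBS (6.25/6.25/87.5 v/v) excipient, DMSO below 0.5%, 100 μL injected iv into 10-12 eggs. Eggs incubated to day 17, dead embryos counted. Untreated eggs used for normalization. Two independent experiments, at least 10 eggs each.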

Data set [15] concerns HT-1080. The data set is described as follows: Antivasculogenic activity against human HT1080 cells xenografted in chicken chorioallantoic membrane assessed as inhibition of tumor growth at 10 ug per egg, iv measured on day 14 by CAM assay. More on the design: scale not given: the % may be the effect or the level left. It is filed as functional. (Xenograft models place foreign cells or tissue in a host animal.)

The subject of another data set is CHO-VV 3-2. The data set is described as follows: Antiproliferative activity against colchicine- and vinblastine-resistant CHO-VV 3-2 cells after 48 hrs by sulforhodamine B assay. The following applies: Cricetulus griseus, CHO-VV 3-2, 48 h.
Data set [16] has as its system HT-1080. The data set is described as follows: Antivasculogenic activity against human HT1080 cells xenografted in chicken chorioallantoic membrane assessed as inhibition of tumor growth at 1 ug per egg, iv measured on day 14 by CAM assay. More on the design: scale not given: the % may be the effect or the level left. It is filed as functional.
Data set [17] deals with HT-1080. The data set is described as follows: Antivasculogenic activity against human HT1080 cells xenografted in chicken chorioallantoic membrane assessed as inhibition of tumor growth at 3 ug per egg, iv measured on day 14 by CAM assay. It is filed as functional. More on the design: scale not given: the % may be the effect or the level left.
The nature of data set [18]: Toxicity against fertilized chicken embryo assessed as mortality at 1 ug per egg, iv by CAM assay. The data set is classed as organism-based, Gallus gallus. The note with it: in vivo, read-out: Activity. In short, it runs like this:
as §2

The nature of data set [19]: Toxicity against fertilized chicken embryo assessed as mortality at 3 ug per egg, iv by CAM assay. The data set is classed as organism-based, Gallus gallus. The following applies: in vivo, read-out: Activity. An outline of the steps:
as §2

Broadly, the IC50 is the concentration that inhibits the measured activity by half.

Turning to `COc1ccc(OS(=O)(=O)c2ccc(N3CCNC3=O)cc2)cc1`, the IC50 in the data set on HT-29 was 130 nM; in the data set on M21 [1], 98 nM; with MCF7, 160 nM; with CHO, 240 nM; in the data set on K562, 240 nM; with L1210, 250 nM. In addition, the IC50 in data set [6] came to 260 nM; in data set [7] it was 510 nM; in the data set with DU-145, 650 nM; with HT-1080 [8], 240 nM; in the data set with MDA-MB-231 [9], 760 nM; in the data set with SK-OV-3, 320 nM. Further, the IC50 was 250 nM in the data set on CCRF-CEM, 200 nM in the data set with CHO-TAX 5-6 [10], 320 nM in data set [12] and 250 nM in the data set with CHO-VV 3-2. Further, the Activity in the data set with M21 [2] is reported as 0%; in the data set on M21 [3], 5%; with M21 [4], 95%; in data set [14], “Active”; in the data set with HT-1080 [15], 13%. In the data set with MDA-MB-231 [5], the inhibition entry is “Active”. In addition, the results for the “Ratio IC50” value in the data set on CHO-TAX 5-6 [11] and in the data set with CEM-VLB were 0.83 and 1.3, respectively. In addition, the result in the data set on M21 [13] was Active.

Consider `COc1ccc(/C=C\c2cc(OC)c(OC)c(OC)c2)cc1O` [COMBRETASTATIN A4], for which the IC50 amounted to 61 nM in the data set on HT-29, 4.3 nM in the data set with M21 [1] and 5.6 nM in the data set with MCF7. Further, the Activity in the data set with M21 [2] came to 2%; in the data set on M21 [3], 0%; in the data set on M21 [4], 98%; with HT-1080 [16], 48%; in the data set with HT-1080 [17], 45%. Moreover, in the data set with MDA-MB-231 [5], the inhibition result was “Active”. In addition, in the data set on M21 [13], the outcome was Active. Besides, the mortality in data set [18] worked out at 18%; in [19] it was 41%.

With `COc1cc(OS(=O)(=O)c2ccc(N3CCNC3=O)cc2)cc(OC)c1OC`, the IC50 worked out at 4 nM in the data set with HT-29; 4 nM with M21 [1]; 5 nM with MCF7; 7.4 nM in the data set on CHO; 2.5 nM in the data set with K562; 5.4 nM in the data set on L1210. Also, the IC50 in [6] came to 2.7 nM; in data set [7] it was 9.2 nM; in the data set with DU-145 it was 8.5 nM; in the data set on HT-1080 [8], 5.9 nM; with MDA-MB-231 [9], 9.4 nM; in the data set with SK-OV-3, 6.1 nM. The IC50 with CCRF-CEM is 7.1 nM; in the data set on CHO-TAX 5-6 [10], 3 nM; in [12], 9.5 nM; in the data set with CHO-VV 3-2 it was 8.2 nM. The Activity in the data set with M21 [2] is 1%; in the data set with M21 [3] it was 1%; in the data set with M21 [4], 98%; with HT-1080 [16], 39%. Moreover, the inhibition result in the data set with MDA-MB-231 [5] is “Active”. For the same compound, the “Ratio IC50” value in the data set on CHO-TAX 5-6 [11] amounted to 0.41; with CEM-VLB, 1.3. Besides, the outcome in the data set on M21 [13] was Active. The mortality in data set [18] was determined as 8%.

On to `O=C1NCCN1c1ccc(S(=O)(=O)Oc2cccc(I)c2)cc1`, for which the IC50 with HT-29 came to 11 nM; with M21 [1], 10 nM; with MCF7, 18 nM; with CHO, 17 nM; in the data set with K562 it was 14 nM; in the data set on L1210, 19 nM. For the same compound, the IC50 in [6] was 18 nM; in data set [7], 30 nM; in the data set with DU-145, 57 nM; with HT-1080 [8] it was 19 nM; with MDA-MB-231 [9], 48 nM; with SK-OV-3, 23 nM. Besides, the IC50 in the data set on CCRF-CEM amounted to 17 nM; with CHO-TAX 5-6 [10], 8.9 nM; in [12], 18 nM; with CHO-VV 3-2, 20 nM. Moreover, the Activity in the data set with M21 [2] is 2%; with M21 [3] it was 21%; in the data set on M21 [4], 77%. For the same compound, the inhibition result in the data set with MDA-MB-231 [5] was “Active”. Moreover, the “Ratio IC50” value came to 0.52 in the data set with CHO-TAX 5-6 [11] and 1.1 in the data set on CEM-VLB. Besides, the result in the data set on M21 [13] and with HT-1080 [17] was Active. Also, the mortality in [19] was 43%.
